ChEMBL document CHEMBL4316637, “Highly Modified Lanostane Triterpenes from Fruiting Bodies of the Basidiomycete Tomophagus sp” (J Nat Prod, 2019)
Values after ≈ are worked out from the molar mass of the structure shown.

Columns and labels:
[1] = test system: Plasmodium falciparum; experiment: Antimalarial activity against Plasmodium falciparum K1 infected in human type A+ erythrocytes incubated for 24 hrs followed by [G-3H]-hypoxanthine incorporation and measured after 18 hrs by liquid scintillation counting method; format: functional, organism-based
Method in brief: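 P. falciparum K1 (multidrug-resistant strain), tested in duplicate with the microculture radioisotope technique; IC50 derived.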

[2] = test system: Mycobacterium tuberculosis; experiment: Antitubercular activity against Mycobacterium tuberculosis H37Ra by GFP based microplate assay; format: functional
Method in brief: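 Whole-cell assay on M. tuberculosis H37Ra growth, read by green fluorescent protein signal in microplates; activity given as MIC in μg/mL.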

[3] = test system: Vero; experiment: Cytotoxicity against African green monkey Vero cells by GFP based microplate assay; format: cell-based; details: Chlorocebus sabaeus
Method in brief: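 Vero cells (nonmalignant African green monkey kidney […]) tested with a green fluorescent protein microplate assay.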

Row | SMILES | IC50 [1] [µM] | MIC [2] [µg/mL] | IC50 [3] [µM]
1 | CC1=CC[C@@H]([C@@H](C)[C@H]2CC[C@@]3(C)C4=C(C=C5C=CC(=O)OC(C)(C)[C@@H]5CC4)CC[C@]23C)OC1=O | 18 | > 50 | > 108
2 | CC(=O)O[C@@H]1C[C@H]([C@H](C)[C@@H]2CC=C(C)C(=O)O2)[C@@]2(C)C[C@H](O)C3=C(CC[C@@H]4C(=C3)C=CC(=O)OC4(C)C)[C@]12C | > 19 | > 50 | 34
3 | CC(=O)[C@H]1C[C@@H](O)[C@@]2(C)C3=C(C=C4C=CC(=O)OC(C)(C)[C@@H]4CC3)[C@@H](O)C[C@]12C | > 25 | > 50 | > 125
4 | CC(=O)O[C@]12CCC(=O)OC(C)(C)[C@@H]1CCC1=C2CC[C@]2(C)[C@@H]([C@H](C)[C@@H]3CC=C(C)C(=O)O3)CC[C@@]12C | > 19 | > 50 | > 95
5 | CC1=CC[C@@H]([C@@H](C)[C@H]2C[C@@H](O)[C@@]3(C)C4=C(C=C5C=CC(=O)OC(C)(C)[C@@H]5CC4)CC[C@]23C)OC1=O | 12 | 50 (≈ 104 µM) | 42
6 | COC(=O)CC[C@]1(COC(C)=O)C2=CC[C@]3(C)[C@@H]([C@H](C)[C@@H]4CC=C(C)C(=O)O4)CC[C@@]3(C)C2=CC[C@H]1C(C)(C)O | 8.1 | 50 (≈ 89.8 µM) | 32
7 | CC1=C[C@H](O)[C@@H]([C@@H](C)[C@H]2CC[C@@]3(C)C4=C(CC[C@]23C)[C@@]2(C)CC[C@H](O)C(C)(C)[C@@H]2CC4)OC1=O | > 21 | > 50 | 36
8 | CC1=CC[C@]2(OC1=O)O[C@H]1O[C@H]3C[C@@]14[C@H](CC[C@@]4(C)C1=C3C=C3C=CC(=O)OC(C)(C)[C@@H]3CC1)[C@@H]2C | > 20 | > 50 | > 102
9 | CC(=O)OC[C@]12CC[C@H](O)C(C)(C)[C@@H]1CCC1=C2CC[C@]2(C)[C@@H]([C@H](C)[C@@H]3CC=C(C)C(=O)O3)CC[C@@]12C | > 20 | > 50 | > 98
10 | CC1=CC[C@@H]([C@@H](C)[C@H]2C[C@@H](O)[C@@]3(C)C4=C(C=C5C=CC(=O)OC(C)(C)[C@@H]5CC4)[C@@H](O)C[C@]23C)OC1=O | > 20 | > 50 | > 101
11 | CC1=CC[C@@H]([C@@H](C)[C@H]2CC[C@@]3(C)C4=C(CC[C@]23C)[C@@]2(C)[C@H](O)C[C@H](O)C(C)(C)[C@@H]2CC4)OC1=O | > 21 | > 50 | > 106
12 | CC(=O)OC[C@@]1(CCC(=O)O)C2=CC[C@]3(C)[C@@H]([C@H](C)[C@@H]4CC=C(C)C(=O)O4)CC[C@@]3(C)C2=CC[C@H]1C(C)(C)O | 5.5 | > 50 | 88
13 | CC(=O)O[C@@H]1C[C@H]([C@H](C)[C@H]2OC(=O)C(C)=C[C@@H]2O)[C@@]2(C)CCC3=C(CC[C@@H]4C(=C3)C=CC(=O)OC4(C)C)[C@]12C | 7 | 50 (≈ 92.8 µM) | 22
14 | CC(=O)OC[C@]12CCC(=O)C(C)(C)[C@@H]1CCC1=C2CC[C@]2(C)[C@@H]([C@H](C)[C@@H]3CC=C(C)C(=O)O3)CC[C@@]12C | > 20 | > 50 | > 98
15 | CC(=O)O[C@@H]1C[C@H]([C@H](C)[C@@H]2CC=C(C)C(=O)O2)[C@@]2(C)CCC3=C(CC[C@@H]4C(=C3)C=CC(=O)OC4(C)C)[C@]12C | 18 | > 50 | 11
16 | CC(=O)O[C@@H]1C[C@H]([C@H](C)[C@H]2OC(=O)C(C)=C[C@@H]2O)[C@@]2(C)CC(=O)C3=C(CC[C@@H]4C(=C3)C=CC(=O)OC4(C)C)[C@]12C | > 18 | > 50 | > 90
17 | CC1=CC[C@@H]([C@@H](C)[C@H]2CC[C@@]3(C)C4=C(CC[C@]23C)[C@@]2(CO)CC[C@H](O)C(C)(C)[C@@H]2CC4)OC1=O | > 21 | > 50 | > 106
18 | CC(=O)OC[C@]12CC[C@H](O)C(C)(C)[C@@H]1CCC1=C2CC[C@]2(C)[C@@H]([C@H](C)[C@H]3OC(=O)C(C)=C[C@@H]3O)CC[C@@]12C | 6.6 | > 50 | 34
19 | CC(=O)O[C@]12CCC(=O)OC(C)(C)[C@@H]1CCC1=C2CC[C@]2(C)[C@@H]([C@H](C)[C@H]3OC(=O)C(C)=C[C@@H]3O)CC[C@@]12C | > 18 | > 50 | > 92
20 | CC(=O)O[C@]12CCC(=O)OC(C)(C)[C@@H]1CC=C1[C@]3(C)CC[C@H]([C@H](C)[C@@H]4CC=C(C)C(=O)O4)[C@@]3(C)C[C@H]3O[C@@]132 | > 18 | > 50 | > 92

Row | SMILES | IC50 [1] [µM] | MIC [2] [µg/mL] | IC50 [3] [µM]
21 | CC(=O)O[C@@H]1C[C@H]([C@H](C)[C@@H]2CC=C(C)C(=O)O2)[C@@]2(C)C[C@H](O)C3=C(CC[C@H]4C(C)(C)OC(=O)C=C[C@]45O[C@@H]35)[C@]12C | > 18 | > 50 | > 90
22 | CC(=O)O[C@@H]1C[C@H]([C@H](C)[C@H]2OC(=O)C(C)=C[C@@H]2O)[C@@]2(C)C[C@H](O)C3=C(CC[C@@H]4C(=C3)C=CC(=O)OC4(C)C)[C@]12C | > 18 | > 50 | > 90
23 | CC1=C[C@H](O)[C@@H]([C@@H](C)[C@H]2C[C@@H](O)[C@@]3(C)C4=C(C=C5C=CC(=O)OC(C)(C)[C@@H]5CC4)CC[C@]23C)OC1=O | > 20 | > 50 | 39
24 | CC(=O)OC(C)(C)[C@@H]1CC=C2C(=CC[C@]3(C)[C@@H]([C@H](C)[C@H]4OC(=O)C(C)=C[C@@H]4O)CC[C@@]23C)[C@@]12CCC(=O)OC2 | > 18 | > 50 | > 92
25 | COC(=O)CC[C@]1(COC(C)=O)C2=C(CC[C@H]1C(C)(C)O)[C@]1(C)CC[C@H]([C@H](C)[C@@H]3CC=C(C)C(=O)O3)[C@@]1(C)CC2 | 15 | 12.5 (≈ 22.4 µM) | 11
26 | CC1=CC[C@@H]([C@@H](C)[C@H]2CC[C@@]3(C)C4=C(CC[C@]23C)C[C@@]2(O)C=CC(=O)OC(C)(C)[C@@H]2CC4)OC1=O | 19 | > 50 | 45
27 | CC(=O)[C@H]1C[C@@H](O)[C@@]2(C)C3=C(C=C4C=CC(=O)OC(C)(C)[C@@H]4CC3)CC[C@]12C | > 26 | > 50 | > 130
28 | CC(=O)OC(C)(C)[C@@H]1CC=C2C(=CC[C@]3(C)[C@@H]([C@H](C)[C@@H]4CC=C(C)C(=O)O4)CC[C@@]23C)[C@@]12CCC(=O)OC2 | 7.7 | 50 (≈ 95.3 µM) | 38
29 | COC(=O)CC[C@]1(COC(C)=O)C2=CC[C@]3(C)[C@@H]([C@H](C)[C@H]4OC(=O)C(C)=C[C@@H]4O)CC[C@@]3(C)C2=CC[C@H]1C(C)(C)O | 6.3 | > 50 | 32
30 | CC1=CC[C@@]2(OC1=O)O[C@H]1O[C@H]3C[C@@]14[C@H](CC[C@@]4(C)C1=C3C=C3C=CC(=O)OC(C)(C)[C@@H]3CC1)[C@@H]2C | > 20 | > 50 | > 102
31 | CC(=O)O[C@@H]1C[C@H]([C@H](C)[C@@H]2CC=C(C)C(=O)O2)[C@@]2(C)CCC3=C(CC[C@]4(C(C)(C)O)OC(=O)C=CC4=C3)[C@]12C | > 19 | > 50 | 33
32 | CC(=O)O[C@@H]1C[C@H]([C@H](C)[C@@H]2CC=C(C)C(=O)O2)[C@@]2(C)CCC3=C(CC[C@@H]4C(=CCC(=O)OC4(C)C)C3)[C@]12C | 12 | > 50 | 94
33 | CC1=CC[C@@H]([C@@H](C)[C@H]2CC[C@@]3(C)[C@@]45CC[C@@H](C(C)(C)O4)[C@]4(CCC(=O)OC4)C5=CC[C@]23C)OC1=O | > 21 | > 50 | 98
34 | CC1=CC[C@@H]([C@@H](C)[C@H]2C[C@@H](O)[C@@]3(C)C4=C(C=C5C=CC(=O)O[C@@]5(C(C)(C)O)CC4)CC[C@]23C)OC1=O | > 20 | > 50 | > 101
35 | CC(=O)O[C@@H]1C[C@H]([C@H](C)[C@@H]2CC=C(C)C(=O)O2)[C@@]2(C)CC(=O)C3=C(CC[C@@H]4C(=C3)C=CC(=O)OC4(C)C)[C@]12C | 10 | 50 (≈ 93.2 µM) | 92
36 | CC1=CC[C@@H]([C@@H](C)[C@H]2CC[C@@]3(C)C4=C(CC[C@]23C)[C@@]2(C)CC[C@H](O)C(C)(C)[C@@H]2CC4)OC1=O | > 22 | > 50 | > 110
37 | CC1=CC[C@@H]([C@@H](C)[C@H]2CC[C@@]3(C)C4=CC[C@H]5C(C)(C)OC[C@@]5(CCC(=O)O)C4=CC[C@]23C)OC1=O | 5.1 | > 50 | > 104
38 | C[C@H]1[C@@H](O)O[C@@H]2O[C@@]3(C)CC[C@H]4[C@H](C)CC[C@@H]1[C@@]24OO3 [ARTENIMOL] | 0.0028 | – | –
39 | Cc1c2ccncc2c(C)c2c1[nH]c1ccccc12 [ELLIPTECINE] | – | – | 3.1
40 | NNC(=O)c1ccncc1 [ISONIAZID] | – | 0.047 (≈ 0.343 µM) | –
